Assay: Toxicity liver stage against HepG2, at 10uM
Format: cell-based
Parameters: test concentration 10 uM, cell line HepG2-A16-CD81EGFP
Settings: human, HepG2-A16-CD81EGFP cells; read-out: INHIBITION
In short: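 Uninfected HepG2-A16-CD81EGFP cells, 3 × 10^3 per well, 1536-well, plated on prespotted compound at 10 μM final, parasite-free screening media added to match infected plates; puromycin 10 μM positive, DMSO 0.5% negative; run in parallel with 48 h PbLuc assay at 37 °C, 5% CO2; viability by CellTiter-Glo luminescence, normalized to controls.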

Row | Compound | cytotoxicity at 10 µM [%]
1 | Cn1ncc(N2CCOCC2)c(Cl)c1=O | -13.8
2 | CN1CCOC[C@H]1c1nc(-c2cccc(F)c2)c[nH]1 | -3.68
3 | Cc1cc2nc(CO[C@H]3CN(C(=O)C4CC4)C[C@H]3F)[nH]c2cc1C | -43.4
4 | COC(=O)[C@H]1CN(C(=O)NC(C)C)CCN1C(=O)CSC | -6.52
5 | CN1C[C@H](O)[C@]2(CCN(C(=O)COc3ccccc3)C2)S1(=O)=O | 1.32
6 | Cc1cc(CNC(=O)c2ccno2)c(C)o1 | -6.39
7 | O=c1cc(Cn2ccnc2)nc2n1CCCN(Cc1ccco1)C2 | 7.77
8 | Cc1ccccc1C(=O)N1CCCn2cnc(CN3CCCC3=O)c2C1 | 10.2
9 | O=C(COc1coc(CN2CCCCC2)cc1=O)NCc1ccccc1 | -7.25
10 | COCC1CC2(CCN(C(=O)c3cccc(C)c3)CC2)CO1 (stereo not given) | -5.15
11 | O=C(c1ccc(F)c(F)c1)N1CCN2CCCC2C1 (stereo not given) | -7.09
12 | CCOc1cc(C(=O)N2CCN(CC)CC2)cc2occc12 | 4.37
13 | Oc1ccccc1-c1n[nH]c(C2CC2)n1 | 5.84
14 | Cc1ccnc(C2COCCN2C)n1 (stereo not given) | 3.59
15 | CC(=O)N1CCC(Cc2ccc(-c3ccnn3C)nc2)CC1 | 2.74
16 | CC(C)C(=O)N1CCCc2c(cnn2-c2ccccc2)C1 | 11
17 | CNC(=O)C1(CCCc2ccccn2)CCN1Cc1coc(C)n1 (stereo not given) | 19.7
18 | Cc1cc(C2CCN(S(=O)(=O)N(C)C)CC2)ccn1 | -13
19 | CCCn1cc(C(=O)N2CCCC2(C)c2nc(C)cc(N)n2)cn1 (stereo not given) | -1.13
20 | Cc1cnc(-c2nc(O)c3c(n2)CN(C(=O)C2CCCO2)CC3)cn1 (stereo not given) | -0.661
21 | Cn1cc(CN2CCCC(c3nccnc3-c3cccc(F)c3)C2)cn1 (stereo not given) | 0.954
22 | O=C(Cc1cccc(F)c1)N1CCCCC1c1ccn2ccnc2n1 (stereo not given) | -0.619
23 | Cc1cccc(CN2CCCC3(Cc4ccccc4CNC3=O)C2)n1 (stereo not given) | 5.37

Row | Compound | cytotoxicity at 10 µM [%]
24 | CC(C)(C)NCC(=O)N1CCCC(n2ccnc2)C1 (stereo not given) | 0.462
25 | CCS(=O)(=O)CC(=O)Nc1ccc2oc(C3CC3)nc2c1 | -5.4
26 | CCn1nnnc1-c1cccc(NC(=O)CCc2cnn(C)c2)c1 | -6.19
27 | CCOCc1ccc(NCc2cnc(N3CCN(C)CC3)nc2)cc1 | 12.1
28 | O=C(CN1C(=O)CCCc2sccc21)NC1CCc2nccn2C1 (stereo not given) | 9.29
29 | CS(=O)(=O)CCCNC(=O)Nc1sc2ccccc2c1Cl | 6.54
30 | Cc1cccc(COc2ccc(C(C)NS(N)(=O)=O)cc2)c1 (stereo not given) | -6.96
31 | CSc1ncccc1C(=O)Nc1ccc(Cn2ccccc2=O)cc1 | 2.77
32 | COc1cc(CNC(=O)COC2CCCC2)ccc1O | -7.2
33 | CCOCCN(C)C(c1cccnc1)c1ccc(F)cc1F (stereo not given) | 5.64
34 | COC(=O)N(C)CCCC(=O)Nc1[nH]nc(-c2ccncc2)c1C | -0.946
35 | COCCN(C)CC1CCCN1S(=O)(=O)c1cccc(F)c1F (stereo not given) | 4.93
36 | Cn1ccc(C(=O)N2CCCC2c2ccc3c(c2)OCCO3)cc1=O (stereo not given) | 12.3
37 | Cc1cnc2c(S(=O)(=O)NC(=O)C(C)OCC3CC3)cccc2c1 (stereo not given) | -1
38 | CC(C)NC(=O)C(C(C)C)n1cnc2cc(F)c(F)cc21 (stereo not given) | 12.5
39 | CCOC(C)C(=O)Nc1ccc2c(ccn2CC)c1 (stereo not given) | 0.877
40 | COC(=O)N1CCC(Nc2ccc(C#N)c(Cl)c2)C1 (stereo not given) | -8.21
41 | CC(C)CC(CNC(=O)c1cccnc1Oc1cccnc1)N(C)C (stereo not given) | 1.44
42 | Cn1nc2c(cc1=O)CN(Cc1nc3ccccc3c(=O)[nH]1)CC2 | -7.64
43 | CCN1CCC(NC(=O)CN2CCCC(NS(C)(=O)=O)C2)CC1 (stereo not given) | 2.94
44 | COCCOCCC(=O)Nc1c(-c2ccc(F)cc2)ncn1C | -3.31
45 | Cc1nccn1-c1cc(CNC(=O)C2CCC(=O)N2)ccn1 (stereo not given) | -1.24
46 | Cc1cnc(C(=O)N2CCCN(Cc3cnn(C(C)C)c3)CC2)cn1 | 1.28

Row | Compound | cytotoxicity at 10 µM [%]
47 | CCc1cc(NC(=O)C2CCCN(C(=O)c3ccncc3)C2)[nH]n1 (stereo not given) | -8.18
48 | COC(=O)Cc1cccc(NC(=O)Cc2cc(C)[nH]n2)c1 | -2.45
49 | Oc1ncccc1-c1nc(-c2cccc(CN3CCOCC3)c2)no1 | -11.8
50 | OCCCN(CCn1cncn1)c1ccccc1 | -4.04
51 | Cc1nnc(CN(Cc2cccc(Br)c2)C2CC2)o1 | 3.94
52 | O=C(Nc1nnn[nH]1)c1ccc(-n2cccc2)c(F)c1 | -1.63
53 | Cc1nn(CN(CC2CCOC2)C2CC2)c(=O)c2ccccc12 (stereo not given) | 4.77
54 | Cc1nsc(NCc2ccc(CS(=O)(=O)NC(C)C)cc2)n1 | -2.8
55 | COc1cccc(C2=CCN(CCN3CCOC3=O)CC2)c1 | -7.52
56 | CCc1noc(CN(C)C(=O)C(C)(C)Oc2cccc(Cl)c2)n1 | -3.63
57 | CN1CCN(C(=O)CCc2cc(Br)cs2)CC1 | -5.35
58 | Cc1csc(N(C)C(=O)C(c2c(F)cccc2Cl)N(C)C)n1 (stereo not given) | -44.3
59 | O=S(=O)(CC1CCCCO1)Nc1c(F)cccc1-n1cccn1 (stereo not given) | 3.44
60 | Cc1ccc(NC(=O)NC(C)c2nc[nH]n2)s1 (stereo not given) | -2.18
61 | CCC(C)(NCC(=O)Nc1ccccc1)c1nc(C)cs1 (stereo not given) | -8.66
62 | O=C(NCCCn1cccn1)N1CCCC1c1ccncc1 (stereo not given) | 21.5
63 | Cc1nnc(NCC2(c3ccccc3)CC2)c(C#N)c1C | 3.51
64 | CC(CNC(=O)Nc1ccc(N(C)C)nc1)Cn1cccn1 (stereo not given) | 6.95
65 | CS(=O)(=O)CCNC(=O)C1(c2cccc(Cl)c2)CCCCC1 | 8.68
66 | CS(=O)(=O)NCC1CCCN(C(=O)Nc2ccccc2Cl)C1 (stereo not given) | -9.73
67 | CCc1cnc(N2CC3(CCN(S(=O)(=O)C4CC4)C3)C2)nc1 | -109
68 | CN1CCN(Cc2cnc3n2CCN(C(=O)c2cscn2)C3)CC1 | -78.2
69 | Cn1cc(-c2nnn3c2COC(CNCc2nccs2)C3)cn1 (stereo not given) | -4.89

Row | Compound | cytotoxicity at 10 µM [%]
70 | CN(C)CCn1ccnc1C1CCN(C(=O)CCC(F)(F)F)CC1 | -0.734
71 | COc1ccccc1-c1ncc(CN2CCCC[C@H](N(C)C)C2)s1 | -5.23
72 | OCC1(O)CCCN(Cc2noc(-c3ccccc3)n2)C1 (stereo not given) | -4.76
73 | Cc1cccc(-n2nc(CC(C)C)nc2[C@H](C)O)c1 | 5.54
74 | COC(=O)c1cc(OCC2CCC2)cc(C(=O)N[C@H](C)C(N)=O)c1 | 16.6
75 | O=c1[nH]c(-c2ccccc2)nc2c1CCN(S(=O)(=O)N1CCCC1)C2 | 3.86
76 | Cc1cc(C2CCC2)nc(NCC(C)(C)N2CCOCC2)n1 | 11.5
77 | CN(C)[C@H]1CCN(c2nc(C(C)(C)C)nc3c2cnn3C)C1 | -6.12
78 | CSCc1noc(-c2ccc(C)c(N3CCNC3=O)c2)n1 | -8.77
79 | CCN(C)C(=O)CN1CCC(c2cc(N3CCOCC3)nc(C)n2)CC1 | -2.02
80 | COc1ccccc1-c1ccc(NCc2cn3c(n2)SCC3)nn1 | 8.62
81 | CC(C)c1nnc(NCc2cc3n(n2)CCN(C2CCCCC2)C3)s1 | -4.63
82 | COc1ccc(/C=C/CN2CCN(c3nccnc3C)CC2)cc1 | -8.47
83 | CCCc1nc(C(=O)N2CCn3nc(C(=O)OC)cc3C2)cs1 | 8.87
84 | CCN1CCN(C(C)(C)CNc2nc(C)cc(C3CCC3)n2)CC1 | 1.47
85 | O=C1NC[C@@]2(C(=O)O)CN(Cc3cccc(OC4CCCC4)c3)C[C@@H]12 | -2.34
86 | CC1CN(CC(=O)Nc2ccncc2)CCN1Cc1nccn1C (stereo not given) | -13.7
87 | c1ccc(-c2nnc(CN3CCCC(Cn4cncn4)C3)o2)cc1 (stereo not given) | -7.51
88 | CCC1c2ccsc2CCN1C(=O)NCc1cccnc1OC (stereo not given) | -2.28
89 | CCCc1noc(CN2CCN(CCO)CC2)n1 | -12.1
90 | Cc1ccc(NC2CCN(C(=O)c3c(C)oc(C)c3C)CC2)nn1 | -2.4
91 | COc1ccc(C(CNC(=O)Nc2cc(C)nn2C)N(C)C)cc1 (stereo not given) | 3.31
92 | CC1CCCN(C(=O)NCCCn2cncn2)C1 (stereo not given) | -3.98

Row | Compound | cytotoxicity at 10 µM [%]
93 | CC(C)Oc1ncccc1CNC(=O)N1CCSCC1 | -11.8
94 | O=C(Cc1ccc2c(c1)CCO2)N1CCN(c2nccs2)CC1 | -10.7
95 | CCn1ncc2c1CCCC2NCc1cc(C)ccc1OC (stereo not given) | 1.8
96 | Cc1cnc(CN(C)C2CCN(CC(=O)Nc3nccs3)C2)o1 (stereo not given) | -1.49
97 | CCc1n[nH]c(C2CN(Cc3nnc(C4CCC4)o3)CCO2)n1 (stereo not given) | -6.28
98 | Cn1cnc2c1CCN(CCOc1ccc(C#N)cc1)C2 | -9.47
99 | Cc1cccc(-c2noc(CN3CCCCC3Cn3cncn3)n2)c1 (stereo not given) | -4.32
100 | CC(Cc1cccs1)NC(=O)CCn1cccn1 (stereo not given) | -14.7
101 | CCc1n[nH]c(C2CN(CCCS(C)(=O)=O)CCO2)n1 (stereo not given) | -3.48
102 | Clc1ccc(OCCNCCn2cccn2)cc1 | -14.4
103 | O=C(CCN1CCCC1c1cccc(F)c1)N1CCc2sccc2C1 (stereo not given) | -10.7
104 | CC1CCN(Cn2nc(-c3ccc(F)cc3)oc2=O)CC1 | -2.55
105 | Cc1cc(CN2CCN(CCOc3cccc(C#N)c3)CC2)no1 | -11.6
106 | O=C(NCCN1CCc2ccccc2C1)c1scnc1Cl | -4.84
107 | O=C(c1ccc(Br)o1)N1CCCCC1Cn1cccn1 (stereo not given) | -5.31
108 | CCOCC(O)CN1CCN(C(=O)Cc2ccc3c(c2)CCO3)CC1 (stereo not given) | -18.5
109 | O=C(NCc1cc[nH]n1)N(CCCO)C1CCc2ccccc21 (stereo not given) | -3.27
110 | Cc1nc(-c2ccccc2)n(CC(=O)N(C(C)C)C(C)C)n1 | -4.57
111 | CNS(=O)(=O)c1cccc(CNc2ccc(C(F)(F)F)nn2)c1 | -11.4
112 | CNC(=O)c1cc2c(nc1N(C)C)CCN(S(=O)(=O)C1CC1)CC2 | 0.118
113 | NC(=O)COc1ccc(CNCc2ccc(F)cc2)cc1 | -2.05
114 | CCN1CCC2(CC1)CC(COC)N(Cc1csc(C)n1)C2 (stereo not given) | 6.68
115 | C=c1ncsc1=C1NN=C(C2CCCN2C(=O)c2ccn(CC)n2)O1 (stereo not given) | -7.82
